Results published in publication PMC5652008 (EBioMedicine, 2017).
Square brackets hold non-standard residues; d marks the D form. Peptide text beside a SMILES is read from it. * marks the point of attachment. Sta = CC(C)C[C@H](N)[C@@H](O)CC(=O)O; Palmitoyl = CCCCCCCCCCCCCCCC(=O)*

Legend:
BACE1 [1] = target: T1, BACE1 (Homo sapiens, UniProt P56817); test: SPR binding assay on immobilized BACE1
How it was run: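 SPR at 18 °C in the immobilization buffer. Peptide titrations used 2-fold dilution steps, run either as single-cycle kinetics (5 concentrations) or multi-cycle kinetics (10 concentrations). Two protein surfaces and an activated/deactivated CM5 reference surface were measured in parallel on one sensor.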

BACE2 = target: T2, BACE2 (Homo sapiens, UniProt Q9Y5Z0); test: SPR binding assay on immobilized BACE2; conditions: BACE2 surface, 18 °C, pH 4.5
T2 sequence (Q9Y5Z0 20-465): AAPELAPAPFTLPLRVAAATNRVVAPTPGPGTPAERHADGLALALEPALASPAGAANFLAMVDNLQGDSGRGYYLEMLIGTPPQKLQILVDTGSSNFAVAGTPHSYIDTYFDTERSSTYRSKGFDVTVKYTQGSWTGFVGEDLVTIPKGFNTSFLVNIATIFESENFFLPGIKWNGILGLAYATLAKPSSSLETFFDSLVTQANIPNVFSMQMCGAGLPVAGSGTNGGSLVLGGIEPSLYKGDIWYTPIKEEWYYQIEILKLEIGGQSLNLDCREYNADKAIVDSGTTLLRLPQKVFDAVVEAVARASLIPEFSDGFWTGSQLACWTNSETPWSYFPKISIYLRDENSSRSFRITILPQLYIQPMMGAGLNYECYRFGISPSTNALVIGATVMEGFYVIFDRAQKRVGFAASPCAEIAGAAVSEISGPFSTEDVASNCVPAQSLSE
How it was run: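 Binding was run at 18 °C in the same buffer, either single-cycle (5 concentrations) or multi-cycle (10 concentrations), twofold dilutions, against an activated/deactivated reference surface.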

BACE1 [2] = target: T1, BACE1; test: Cell-based Aβ lowering IC50 assay
How it was run: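 Test compounds, free or Brain Shuttle-coupled, added in serial dilutions to HEK293 cells stably expressing wild-type human APP695, grown in Iscove's medium with 10% FBS to ~80% confluency. Construct dilution buffers served as control. Overnight at 37 °C, 5% CO2. Supernatant Aβ40 read by AlphaLISA: acceptor beads 1 h, then streptavidin donor beads 30 min, both at RT; emission at 615 nm. Compared with vehicle-treated cells; mean ± SEM.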

[3] = tested on: Aβ production in human stem-cell derived neurons; test: Human neural stem cell-based Aβ40 inhibition assay; conditions: 48 h incubation
How it was run: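 Neurons differentiated from SB-AD3 human iPSCs (healthy adult donor fibroblasts) via embryoid bodies and dual SMAD inhibition. Doses 0.128–10,000 nM (three independent differentiations) or 0.001024–80 nM (one differentiation), two technical replicates per dose. Vehicle was histidine/NaCl/1.3 mM hydroxypropyl-β-cyclodextrin for peptides and DMSO for small molecules. Aβ40 read by AlphaLISA at 615 nm, compared with vehicle-treated cells; means ± SEM.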

plasma Aβ = test: Plasma Aβ40 after single i.v. dose in mice; assay type: in vivo, C57BL/6 J mice; conditions: 5 h post dose
How it was run: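 Nine-week-old female mice received one i.v. injection of test compound at 0.003–3 mg/kg, with the buffer alone as vehicle control; three animals per group. Under anaesthesia, blood was collected into EDTA tubes, spun 8 min at 1600 × g, and plasma diluted 1:10 in 0.2% diethanolamine before solid-phase extraction.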

[4] = target: T3, N-terminal T7-tagged BACE2 (amino acids 20-465) (UniProt Q9Y5Z0 20-465); test: SPR
T3 sequence: T2 sequence (Q9Y5Z0 20-465)

[5] = target: Beta-secretase 1 (BACE1), C-terminal His-tagged full length; test: SPR
[6] = target: BACE1 ectodomain mutant protein (A14-T454, K307A) (UniProt P56817 14-454, K307A); test: crystal structure
Sequence of BACE1 ectodomain mutant protein (A14-T454, K307A) (P56817 14-454 K307A): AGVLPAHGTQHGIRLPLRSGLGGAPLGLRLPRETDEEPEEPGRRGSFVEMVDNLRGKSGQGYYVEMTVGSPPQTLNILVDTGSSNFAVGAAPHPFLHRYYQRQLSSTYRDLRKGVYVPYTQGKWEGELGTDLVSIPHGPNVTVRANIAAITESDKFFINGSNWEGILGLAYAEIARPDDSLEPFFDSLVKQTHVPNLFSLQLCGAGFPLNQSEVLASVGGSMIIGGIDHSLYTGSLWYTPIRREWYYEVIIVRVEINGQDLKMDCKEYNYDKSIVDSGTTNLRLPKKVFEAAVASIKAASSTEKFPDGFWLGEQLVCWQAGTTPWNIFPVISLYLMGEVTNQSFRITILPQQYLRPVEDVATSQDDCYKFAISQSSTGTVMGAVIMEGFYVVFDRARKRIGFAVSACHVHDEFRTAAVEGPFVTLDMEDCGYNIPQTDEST

T1 sequence (P56817 46-501): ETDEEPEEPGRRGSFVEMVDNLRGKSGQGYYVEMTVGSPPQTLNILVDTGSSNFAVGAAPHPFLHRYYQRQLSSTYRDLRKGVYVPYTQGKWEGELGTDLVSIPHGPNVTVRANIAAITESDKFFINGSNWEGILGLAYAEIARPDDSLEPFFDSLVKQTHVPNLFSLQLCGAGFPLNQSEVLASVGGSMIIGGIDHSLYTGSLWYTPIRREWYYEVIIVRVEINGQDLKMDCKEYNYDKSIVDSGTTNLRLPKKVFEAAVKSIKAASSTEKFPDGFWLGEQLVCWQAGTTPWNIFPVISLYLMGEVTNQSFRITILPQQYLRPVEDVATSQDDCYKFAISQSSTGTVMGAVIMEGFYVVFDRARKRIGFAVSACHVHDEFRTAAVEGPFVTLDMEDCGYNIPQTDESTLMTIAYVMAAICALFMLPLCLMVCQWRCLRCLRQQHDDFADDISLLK

Molecule: CC(C)C[C@H](NC(=O)[C@H](CC(N)=O)NC(=O)[C@@H](NC(=O)[C@@H](N)CCC(=O)O)C(C)C)[C@@H](O)CC(=O)N[C@H](C(=O)N[C@@H](C)C(=O)N[C@@H](CCC(=O)O)C(=O)N1CCC[C@@H]1C(N)=O)C(C)C [Pep#1, Glu-Val-Asn-Sta-Val-Ala-Glu-DPro-NH2] (H-EVN[Sta]VAE[dP]-NH2; N-terminus assumed)
- kon (BACE1 [1]; BACE1 surface, 18 °C, pH 4.5): 2.5–4.0·10^3 1/Ms
- Selectivity for BACE1 (BACE1 [1]; ratio KD(BACE2)/KD(BACE1)): > 280
- kon (BACE2): 2.7–3.1·10^3 1/Ms
- IC50 (BACE1 [2]): > 40 µM

Molecule: CCCCCCCCCCCCCCCC(=O)NCCCC[C@H](NC(=O)[C@H]1CCCN1C(=O)[C@H](CCC(=O)O)NC(=O)[C@H](C)NC(=O)[C@@H](NC(=O)C[C@H](O)[C@H](CC(C)C)NC(=O)[C@H](CC(N)=O)NC(=O)[C@@H](NC(=O)[C@H](CCC(=O)O)NC(=O)CNC(=O)[C@@H](CCCCN)NC(=O)CNC(=O)[C@H](CC(C)C)NC(=O)[C@@H]1CCCN1C(=O)[C@@H](NC(=O)[C@H](Cc1ccccc1)NC(=O)[C@H](CCCCN)NC(=O)[C@@H]1CCCN1C(=O)[C@H](Cc1ccc(O)cc1)NC(=O)CNC(=O)CNC(=O)CN)[C@@H](C)CC)C(C)C)C(C)C)C(N)=O [Pep#15, Gly-Gly-Gly-Tyr-Pro-Lys-Phe-Ile-Pro-Leu-Gly-DLys-Gly-Glu-Val-Asn-Sta-Val-Ala-Glu-DPro-Lys(Palmitoyl)-NH2] (H-GGGYPKFIPLG[dK]GEVN[Sta]VAE[dP]K(Palmitoyl)-NH2; N-terminus assumed)
- Aβ production inhibition in human stem-cell derived neurons [3]: able to reduce the Aβ production
- Plasma Aβ40 inhibition (plasma Aβ; 0.003-3 mg/kg i.v., uncoupled peptides): Dose-dependent inhibition
- Plasma Aβ level reduction (plasma Aβ; 3 mg/kg i.v., uncoupled peptide): 50%
- Aβ40 production inhibition in HEK293 APP cells (BACE1 [2]; 16 h / overnight incubation): blocked production of Aβ40

Molecule: Ac-YPYFLPISAK-NH2 [Pep#6]
- Kd [4]: 66 µM
- Kd [5]: 25 µM

Molecule: Ac-ALYPYFLPISAK-NH2 [Pep#6a]
- binding result [6]: binds
